Experiments:
CDK2/Cyclin A2 [1] = target: T1, CDK2/Cyclin A2 (Homo sapiens, UniProt P24941); test: Inhibition of human CDK2/Cyclin A2 using PKTPKKAKKL as substrate by fluorescence assay; assay type: protein-complex assay
CDK2/Cyclin A2 [2] = target: T1, CDK2/Cyclin A2; test: Inhibition of human CDK2/Cyclin A2 using PKTPKKAKKL as substrate by P33-radiolabeled assay; assay type: protein-complex assay
Method in brief: (§1)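 Radiometric (P33) kinase assay run by a contract lab on CDK–cyclin complexes. Inhibitor tested in duplicate at 0.05 nM to 1000 nM with ATP at 10 μM. […] For the in-house assays, IC50 was obtained by Hill-equation fitting.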

NCI-H929 = test: Induction of apoptosis in human NCI-H929 cells assessed as increase in cleaved caspase-3 level at […] after 24 hrs by FACS flow cytometric analysis relative to control; assay type: functional
A673 = test: Induction of apoptosis in human A673 cells assessed as caspase-3 activation at 0.05 uM to 5 uM after 24 hrs by luminescence assay relative to control; assay type: functional
Method in brief: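 Caspase-3/7 activation measured with a Caspase-Glo 3/7 luminescent assay. Cells were plated as for the high-throughput viability assay and exposed for 24 h to serial dilutions. EC50 was obtained from the dose-response.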

SW872 = test: Cytotoxicity against human SW872 cells after 72 hrs by resazurin/resorufin-based fluorescence assay; assay type: functional, cell-based; details: SW872, 72 h
HOS-TE85 = test: Cytotoxicity against human MNNG-HOS cells after 72 hrs by resazurin/resorufin-based fluorescence assay; assay type: functional, cell-based; details: HOS-TE85, 72 h
[3] = Cytotoxicity against human NCI-H929 cells after 72 hrs by resazurin/resorufin-based fluorescence assay; assay type: functional, cell-based; details: NCI-H929, 72 h
[4] = Cytotoxicity against mouse GC-1 cells after 72 hrs by MTT assay; assay type: functional, cell-based; details: GC-1, 72 h
Method in brief: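 Cells kept in RPMI or DMEM with 10% FBS at 37 °C, 5% CO₂ and allowed to attach overnight; 72 h with increasing inhibitor concentrations; then 1 mg/mL MTT for 3 h, DMSO solubilisation, OD read at 540 nm. Testis lines had culture conditions adapted to them. Dose-response in triplicate, 9 concentrations between 0.02 and 100 μM, averaged.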

[5] = target: CDK9/cyclin T1 (Homo sapiens) (UniProt O60563+P50750); test: Inhibition of human CDK9/CyclinT1 at 0.1 uM incubated for 15 mins prior to substrate addition measured after 90 mins by P33-radiolabeled assay relative to control; assay type: protein-complex assay
Method in brief: (§2)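 Kinome profiling (339-kinase panel) by a contract lab using a P33-radiolabel assay. Each kinase was tested at a single compound concentration of 0.1 μM, in duplicate, with ATP at 10 μM.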

[6] = target: Cyclin-dependent kinase 2/cyclin E1 (Homo sapiens) (UniProt P24864+P24941); test: Inhibition of human CDK2/Cyclin E at 0.1 uM incubated for 15 mins prior to substrate addition measured after 90 mins by P33-radiolabeled assay relative to control; assay type: protein-complex assay
[7] = target: CDK1/Cyclin E (Homo sapiens) (UniProt P06493+P24864); test: Inhibition of human CDK1/Cyclin E at 0.1 uM incubated for 15 mins prior to substrate addition measured after 90 mins by P33-radiolabeled assay relative to control; assay type: protein-complex assay
Sequence of CDK1/Cyclin E (Homo sapiens) (P06493 whole entry, looked up): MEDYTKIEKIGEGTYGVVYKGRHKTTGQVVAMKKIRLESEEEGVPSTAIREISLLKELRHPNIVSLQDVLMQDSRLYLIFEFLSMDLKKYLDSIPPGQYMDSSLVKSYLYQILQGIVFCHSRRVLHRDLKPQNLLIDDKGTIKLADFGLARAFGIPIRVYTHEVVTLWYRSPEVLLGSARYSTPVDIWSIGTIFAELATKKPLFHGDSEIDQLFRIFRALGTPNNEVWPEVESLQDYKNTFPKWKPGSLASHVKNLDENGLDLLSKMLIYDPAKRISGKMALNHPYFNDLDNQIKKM
Sequence of CDK1/Cyclin E (Homo sapiens) (P24864 whole entry, looked up): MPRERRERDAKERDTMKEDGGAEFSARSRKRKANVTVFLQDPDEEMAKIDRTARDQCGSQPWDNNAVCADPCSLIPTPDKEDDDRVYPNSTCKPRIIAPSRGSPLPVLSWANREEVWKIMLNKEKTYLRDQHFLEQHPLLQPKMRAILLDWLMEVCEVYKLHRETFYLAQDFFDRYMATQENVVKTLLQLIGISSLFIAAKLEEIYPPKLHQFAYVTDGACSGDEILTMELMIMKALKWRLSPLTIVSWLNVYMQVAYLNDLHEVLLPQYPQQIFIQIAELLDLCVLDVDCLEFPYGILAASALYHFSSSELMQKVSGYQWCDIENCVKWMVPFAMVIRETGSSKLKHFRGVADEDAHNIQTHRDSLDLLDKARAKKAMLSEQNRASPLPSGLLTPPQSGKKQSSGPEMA

[8] = target: Cyclin-dependent kinase 4/cyclin D1 (Homo sapiens) (UniProt P11802+P24385); test: Inhibition of human CDK4/Cyclin D1 at 0.1 uM incubated for 15 mins prior to substrate addition measured after 90 mins by P33-radiolabeled assay relative to control; assay type: protein-complex assay
[9] = target: CDK9/Cyclin K (Homo sapiens) (UniProt P50750+O75909); test: Inhibition of human CDK9/Cyclin K at 0.1 uM incubated for 15 mins prior to substrate addition measured after 90 mins by P33-radiolabeled assay relative to control; assay type: protein-complex assay; method in brief: as §2
[10] = target: Mitogen-activated protein kinase 15 (Homo sapiens) (UniProt Q8TD08); test: Inhibition of human ERK7 at 0.1 uM incubated for 15 mins prior to substrate addition measured after 90 mins by P33-radiolabeled assay relative to control
Sequence of Mitogen-activated protein kinase 15 (Homo sapiens) (Q8TD08 whole entry): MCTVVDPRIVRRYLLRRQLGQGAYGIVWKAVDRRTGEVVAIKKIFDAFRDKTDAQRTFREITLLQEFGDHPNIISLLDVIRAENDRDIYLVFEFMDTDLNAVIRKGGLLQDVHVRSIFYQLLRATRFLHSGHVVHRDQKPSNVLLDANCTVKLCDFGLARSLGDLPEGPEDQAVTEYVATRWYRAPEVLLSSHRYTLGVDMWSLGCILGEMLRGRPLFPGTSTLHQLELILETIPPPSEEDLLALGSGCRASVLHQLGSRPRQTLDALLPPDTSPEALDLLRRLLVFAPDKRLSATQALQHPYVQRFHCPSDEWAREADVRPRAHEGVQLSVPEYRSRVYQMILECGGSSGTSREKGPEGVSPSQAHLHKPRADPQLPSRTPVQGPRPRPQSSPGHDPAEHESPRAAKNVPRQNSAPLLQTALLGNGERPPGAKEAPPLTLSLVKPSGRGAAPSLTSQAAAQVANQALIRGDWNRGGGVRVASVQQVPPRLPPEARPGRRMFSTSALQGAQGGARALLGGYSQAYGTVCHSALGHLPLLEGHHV

[11] = target: CDK1/Cyclin A (Homo sapiens) (UniProt P06493+P20248); test: Inhibition of human CDK1/Cyclin A at 0.1 uM incubated for 15 mins prior to substrate addition measured after 90 mins by P33-radiolabeled assay relative to control; assay type: protein-complex assay
[12] = target: Glycogen synthase kinase-3 alpha (Homo sapiens) (UniProt P49840); test: Inhibition of human GSK3alpha at 0.1 uM incubated for 15 mins prior to substrate addition measured after 90 mins by P33-radiolabeled assay relative to control
Sequence of Glycogen synthase kinase-3 alpha (Homo sapiens) (P49840 2-483 limits assumed): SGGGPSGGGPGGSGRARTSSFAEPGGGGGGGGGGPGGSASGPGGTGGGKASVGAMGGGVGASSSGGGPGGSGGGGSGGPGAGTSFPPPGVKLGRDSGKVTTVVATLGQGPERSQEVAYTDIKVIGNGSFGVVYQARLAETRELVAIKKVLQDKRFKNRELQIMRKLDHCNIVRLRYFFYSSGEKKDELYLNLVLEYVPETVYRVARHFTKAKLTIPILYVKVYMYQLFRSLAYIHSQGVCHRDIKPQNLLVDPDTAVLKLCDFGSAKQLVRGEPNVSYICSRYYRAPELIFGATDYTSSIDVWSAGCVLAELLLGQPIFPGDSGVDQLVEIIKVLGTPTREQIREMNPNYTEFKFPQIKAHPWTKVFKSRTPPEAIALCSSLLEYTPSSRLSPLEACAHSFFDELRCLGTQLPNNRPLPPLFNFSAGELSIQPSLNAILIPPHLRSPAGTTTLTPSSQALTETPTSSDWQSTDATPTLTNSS

[13] = target: Dual specificity protein kinase CLK2 (Homo sapiens) (UniProt P49760); test: Inhibition of human CLK2 at 0.1 uM incubated for 15 mins prior to substrate addition measured after 90 mins by P33-radiolabeled assay relative to control
Sequence of Dual specificity protein kinase CLK2 (Homo sapiens) (P49760 whole entry, looked up): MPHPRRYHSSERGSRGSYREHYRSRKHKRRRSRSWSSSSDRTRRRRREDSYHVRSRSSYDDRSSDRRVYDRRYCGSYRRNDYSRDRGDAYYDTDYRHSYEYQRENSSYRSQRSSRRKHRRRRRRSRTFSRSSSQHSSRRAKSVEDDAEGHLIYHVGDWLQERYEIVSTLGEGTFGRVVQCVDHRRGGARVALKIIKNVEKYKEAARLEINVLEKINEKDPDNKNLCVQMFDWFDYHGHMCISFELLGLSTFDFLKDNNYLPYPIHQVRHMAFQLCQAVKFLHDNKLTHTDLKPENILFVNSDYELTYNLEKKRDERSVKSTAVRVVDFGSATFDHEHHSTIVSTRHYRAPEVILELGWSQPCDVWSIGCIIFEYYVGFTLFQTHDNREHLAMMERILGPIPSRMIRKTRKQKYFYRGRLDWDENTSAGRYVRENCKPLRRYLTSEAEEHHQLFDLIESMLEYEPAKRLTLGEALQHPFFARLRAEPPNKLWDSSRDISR

[14] = target: Glycogen synthase kinase-3 beta (Homo sapiens, UniProt P49841); test: Inhibition of human GSK3beta at 0.1 uM incubated for 15 mins prior to substrate addition measured after 90 mins by P33-radiolabeled assay relative to control
Sequence of Glycogen synthase kinase-3 beta (P49841 whole entry, looked up): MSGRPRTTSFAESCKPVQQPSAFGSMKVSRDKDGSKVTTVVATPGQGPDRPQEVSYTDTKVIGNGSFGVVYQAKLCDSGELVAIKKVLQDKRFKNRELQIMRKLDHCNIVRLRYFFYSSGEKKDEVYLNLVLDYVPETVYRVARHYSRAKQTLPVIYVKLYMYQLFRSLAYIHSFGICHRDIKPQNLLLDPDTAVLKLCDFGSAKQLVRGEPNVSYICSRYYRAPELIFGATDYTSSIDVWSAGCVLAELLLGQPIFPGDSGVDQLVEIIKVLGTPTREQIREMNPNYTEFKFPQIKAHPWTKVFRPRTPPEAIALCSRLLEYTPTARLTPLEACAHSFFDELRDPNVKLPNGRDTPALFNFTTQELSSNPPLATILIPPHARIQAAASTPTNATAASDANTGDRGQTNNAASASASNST

[15] = target: Serine/threonine-protein kinase TAO1 (Homo sapiens) (UniProt Q7L7X3); test: Inhibition of human TAO1 at 0.1 uM incubated for 15 mins prior to substrate addition measured after 90 mins by P33-radiolabeled assay relative to control
Sequence of Serine/threonine-protein kinase TAO1 (Homo sapiens) (Q7L7X3 whole entry): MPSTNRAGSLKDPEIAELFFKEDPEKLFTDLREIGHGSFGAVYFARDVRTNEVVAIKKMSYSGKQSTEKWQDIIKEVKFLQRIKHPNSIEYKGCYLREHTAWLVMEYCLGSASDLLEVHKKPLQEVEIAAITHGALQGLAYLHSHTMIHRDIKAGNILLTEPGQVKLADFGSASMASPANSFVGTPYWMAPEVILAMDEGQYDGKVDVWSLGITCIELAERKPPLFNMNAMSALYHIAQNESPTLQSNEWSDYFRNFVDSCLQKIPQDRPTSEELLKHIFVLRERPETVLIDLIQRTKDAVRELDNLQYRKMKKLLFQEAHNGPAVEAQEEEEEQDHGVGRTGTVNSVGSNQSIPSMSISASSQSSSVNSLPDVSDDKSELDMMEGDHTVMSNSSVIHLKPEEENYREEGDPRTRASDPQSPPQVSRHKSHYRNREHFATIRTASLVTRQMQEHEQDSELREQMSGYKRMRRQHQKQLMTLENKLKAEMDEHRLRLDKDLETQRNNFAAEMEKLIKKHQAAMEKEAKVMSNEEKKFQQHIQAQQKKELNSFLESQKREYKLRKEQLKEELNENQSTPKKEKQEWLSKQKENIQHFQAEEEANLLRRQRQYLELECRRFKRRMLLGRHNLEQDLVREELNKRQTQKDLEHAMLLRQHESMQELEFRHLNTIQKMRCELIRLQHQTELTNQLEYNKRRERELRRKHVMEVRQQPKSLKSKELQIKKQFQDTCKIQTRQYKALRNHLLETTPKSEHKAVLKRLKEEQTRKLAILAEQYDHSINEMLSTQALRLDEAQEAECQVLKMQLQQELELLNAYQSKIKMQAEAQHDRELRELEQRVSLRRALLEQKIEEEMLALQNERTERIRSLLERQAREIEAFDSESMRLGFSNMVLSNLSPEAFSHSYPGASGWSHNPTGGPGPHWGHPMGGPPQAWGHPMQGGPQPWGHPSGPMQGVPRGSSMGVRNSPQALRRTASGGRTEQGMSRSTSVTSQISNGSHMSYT

[16] = target: Dual specificity tyrosine-phosphorylation-regulated kinase 1A (Homo sapiens) (UniProt Q13627); test: Inhibition of human DYRK1A at 0.1 uM incubated for 15 mins prior to substrate addition measured after 90 mins by P33-radiolabeled assay relative to control
[17] = target: Dual specificity protein kinase CLK1 (Homo sapiens) (UniProt P49759); test: Inhibition of human CLK1 at 0.1 uM incubated for 15 mins prior to substrate addition measured after 90 mins by P33-radiolabeled assay relative to control
Sequence of Dual specificity protein kinase CLK1 (Homo sapiens) (P49759 whole entry, looked up): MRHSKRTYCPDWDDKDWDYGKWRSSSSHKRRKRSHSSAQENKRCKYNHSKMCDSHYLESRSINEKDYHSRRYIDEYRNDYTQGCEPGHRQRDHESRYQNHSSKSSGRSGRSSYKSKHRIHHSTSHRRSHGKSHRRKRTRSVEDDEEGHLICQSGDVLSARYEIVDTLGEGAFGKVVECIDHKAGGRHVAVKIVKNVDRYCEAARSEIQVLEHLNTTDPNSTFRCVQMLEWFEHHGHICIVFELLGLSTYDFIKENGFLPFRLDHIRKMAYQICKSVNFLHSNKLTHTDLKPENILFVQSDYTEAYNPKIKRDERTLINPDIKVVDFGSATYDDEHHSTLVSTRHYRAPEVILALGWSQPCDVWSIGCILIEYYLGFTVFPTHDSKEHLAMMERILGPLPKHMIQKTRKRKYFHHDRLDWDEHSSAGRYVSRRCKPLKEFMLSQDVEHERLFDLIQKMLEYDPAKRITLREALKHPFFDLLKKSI

[18] = target: CDK6/cyclin D3 (Homo sapiens) (UniProt P30281+Q00534); test: Inhibition of human CDK6/Cyclin D3 at 0.1 uM incubated for 15 mins prior to substrate addition measured after 90 mins by P33-radiolabeled assay relative to control; assay type: protein-complex assay
CDK9/Cyclin K = CDK9/Cyclin K (Homo sapiens, UniProt P50750); test: Inhibition of CDK9/Cyclin K (unknown origin)-mediated phosphorylation of peptide substrate incubated for 15 mins prior to substrate addition measured after 90 mins by P33-radiolabeled assay; assay type: protein-complex assay; method in brief: as §1
[19] = target: Cyclin-dependent kinase 7/ cyclin H (Homo sapiens, UniProt P50613); test: Inhibition of CDK7/Cyclin H (unknown origin)-mediated phosphorylation of peptide substrate incubated for 15 mins prior to substrate addition measured after 90 mins by P33-radiolabeled assay; assay type: protein-complex assay
Sequence of Cyclin-dependent kinase 7/ cyclin H (P51946 whole entry): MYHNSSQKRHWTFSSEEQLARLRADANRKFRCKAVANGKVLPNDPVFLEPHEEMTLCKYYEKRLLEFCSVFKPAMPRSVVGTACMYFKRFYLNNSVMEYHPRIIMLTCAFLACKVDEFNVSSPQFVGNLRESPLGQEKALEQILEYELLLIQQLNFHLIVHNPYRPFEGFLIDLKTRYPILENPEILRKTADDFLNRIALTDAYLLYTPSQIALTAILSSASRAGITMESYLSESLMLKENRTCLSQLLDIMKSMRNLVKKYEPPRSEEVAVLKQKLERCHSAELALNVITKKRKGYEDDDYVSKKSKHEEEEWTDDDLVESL
Sequence of Cyclin-dependent kinase 7/ cyclin H (P50613 whole entry): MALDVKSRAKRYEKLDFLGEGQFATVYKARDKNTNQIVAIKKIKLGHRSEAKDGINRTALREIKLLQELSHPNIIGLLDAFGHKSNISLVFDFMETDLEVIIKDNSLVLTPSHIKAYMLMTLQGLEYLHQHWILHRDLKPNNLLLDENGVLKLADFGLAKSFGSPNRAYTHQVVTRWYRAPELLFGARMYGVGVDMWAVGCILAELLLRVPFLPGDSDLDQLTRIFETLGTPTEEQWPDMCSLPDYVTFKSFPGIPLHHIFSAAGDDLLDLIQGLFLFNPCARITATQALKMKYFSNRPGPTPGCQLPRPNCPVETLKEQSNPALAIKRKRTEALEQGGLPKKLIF

CDK6/cyclin D1 = CDK6/cyclin D1 (Homo sapiens, UniProt Q00534); test: Inhibition of CDK6/Cyclin D1 (unknown origin)-mediated phosphorylation of peptide substrate incubated for 15 mins prior to substrate addition measured after 90 mins by P33-radiolabeled assay; assay type: protein-complex assay
CDK2/Cyclin A1 = CDK2/Cyclin A1 (Homo sapiens, UniProt P24941); test: Inhibition of CDK2/Cyclin A1 (unknown origin)-mediated phosphorylation of peptide substrate incubated for 15 mins prior to substrate addition measured after 90 mins by P33-radiolabeled assay; assay type: protein-complex assay
CDK2/Cyclin A2 [20] = target: T1, CDK2/Cyclin A2; test: Inhibition of CDK2/Cyclin A (unknown origin)-mediated phosphorylation of peptide substrate incubated for 15 mins prior to substrate addition measured after 90 mins by P33-radiolabeled assay; assay type: protein-complex assay

Compound: Nc1nc(Nc2ccc(S(N)(=O)=O)cc2)sc1C(=O)c1ccccc1[N+](=O)[O-]
- IC50 (CDK2/Cyclin A2 [1]): 20 nM
- IC50 (CDK2/Cyclin A2 [2]): 1.5 nM
- Activity (NCI-H929): 26%
- Activity (A673): 196%
- IC50 (SW872): 6900 nM
- IC50 (HOS-TE85): 3000 nM
- IC50 [3]: 1600 nM
- IC50 [4]: 20000 nM
- inhibition [5]: 90%
- inhibition [6]: 90%
- inhibition [7]: 80%
- inhibition [8]: 80%
- inhibition [9]: 80%
- inhibition [10]: 70%
- inhibition [11]: 70%
- inhibition [12]: 75%
- inhibition [13]: 60%
- inhibition [14]: 60%
- inhibition [15]: 60%
- inhibition [16]: 50%
- inhibition [17]: 50%
- inhibition [18]: 85%
- IC50 (CDK9/Cyclin K): 13 nM
- IC50 [19]: > 1000 nM
- IC50 (CDK6/cyclin D1): 6.6 nM
- IC50 (CDK2/Cyclin A1): 1.8 nM
- IC50 (CDK2/Cyclin A2 [20]): 1.1 nM
